ERp5 block = blocks human ERp5 reductase activity on insulin | ERp5 insulin aggregation, absorbance 650 nm, 90 min | inhibition, % at 9.99 µM | AID 651711 | 0.05% of 350,000 active | Q15084;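 active = mean replicate inhibition above about 25%, with every replicate also reaching it, limit read from the data, passing the limit was not always enough; inconclusive = only one of those two criteria met; inactive = neither criterion met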
SIRT5 inh = inhibitors of human sirtuin-5 desuccinylase; Q9NXA8; Purified SirT5, succinyl-peptide AMC, trypsin-coupled fluorescence; inhibition, % at 15 µM; 1.1% of 330,000 active; AID 652115; in the data active = inhibition above about 15%; inconclusive = no clear call, values can overlap the other calls
Target sequence (Q9NXA8 whole entry, looked up): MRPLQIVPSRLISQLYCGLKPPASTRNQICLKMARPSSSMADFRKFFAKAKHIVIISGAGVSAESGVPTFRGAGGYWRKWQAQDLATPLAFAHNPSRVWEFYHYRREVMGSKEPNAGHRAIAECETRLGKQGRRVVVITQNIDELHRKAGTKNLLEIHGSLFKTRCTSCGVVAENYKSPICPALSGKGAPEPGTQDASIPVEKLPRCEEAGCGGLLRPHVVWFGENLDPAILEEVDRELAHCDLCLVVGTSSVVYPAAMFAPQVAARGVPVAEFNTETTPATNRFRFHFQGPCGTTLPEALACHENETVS
INS-1E GSIS act = primary screen for activators of insulin secretion dependent on glucose, INS-1E cells, GLuc reporter luminescence; 0.61% of 370,000 active; activation, % at 16.6 µM; INS-1E GLuc reporter insulin secretion, 2-3 h; AID 743287;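 active = lowest replicate activation of at least 40%, so every replicate reaches that level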;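 note: 0% = median of neutral control wells and 100% = median of IBMX positive control wells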
S100A4 MyoIIA = inhibitors of human S100A4 binding to myosin IIA peptide. P26447. S100A4/TAMRA-MyoIIA peptide fluorescence polarization. inhibition, % at 10.7 µM. 0.14% of 360,000 active;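 active = mean inhibition of at least 70% across replicates, with every replicate also reaching that level; inconclusive = mean inhibition reaches 70% but some replicates fall short; inactive = mean inhibition below 70%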
Target sequence (P26447 whole entry, looked up): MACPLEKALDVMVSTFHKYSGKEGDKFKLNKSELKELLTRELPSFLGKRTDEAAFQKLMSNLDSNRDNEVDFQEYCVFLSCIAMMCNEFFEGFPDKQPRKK
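Test system: S100A4 monomer protein. Medium: HEPES buffer with Ca2+, pH 7.2. Reagent: fluorescent myosin IIA peptide, 5 nM. Compound dosing: single-point compound testing. Timing: 5 min between mix addition and reading. Benchmarks: DMSO neutral and TFP positive wells.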
PDI inh = PDI (human) enzyme inhibition; 0.052% of 350,000 active; PDI insulin aggregation turbidity, A650, 90 min; inhibition, % at 10 µM;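 active = mean inhibition across replicates of 30% or more, whatever share of single replicates reach that level; inconclusive = mean inhibition below 30% while every single replicate reaches 30%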
Active calls of the source: *; ? = inconclusive; . = no result given. A selection: hits, their analogues and other compounds. The true share with any hit is near 1.5%.

SMILES	ERp5 block	SIRT5 inh	INS-1E GSIS act	S100A4 MyoIIA	PDI inh
CCc1ccc(NC(=O)CSCc2nc(N)nc(Nc3ccccc3CC)n2)cc1	.	.	-33	.	2
O=C(O)C1Nc2c(Cl)cc(Cl)c(Cl)c2C2C=CCC12 (stereo not drawn)	-3	22*	-4	-24	-1
O=C1CCC(C(=O)N2CCCCCC2)CN1Cc1cccc(C(F)(F)F)c1 (stereo not drawn)	6	18*	13	0	-3
CCc1c(C)nc2ccc(Br)cc2c1SCCC#N	0	112*	4	19	5
CC(C)NC(=O)Nc1ccc2c(c1)C(=O)N([C@H](C)CO)C[C@@H](C)[C@@H](CN(C)Cc1ccc(-c3ccccc3)cc1)O2	1	16*	-24	1	.
COc1ccc(S(=O)(=O)N(C)C[C@H]2OCCCC[C@@H](C)Oc3ccc(NC(=O)Nc4ccc(F)cc4)cc3C(=O)N([C@@H](C)CO)C[C@@H]2C)cc1	-3	16*	0	-25	.
Cc1ccc(CNc2nc(NC(C)C)nc3ccsc23)c(C)c1	2	21*	-36	16	-41
O=C(CC(F)(F)F)N1C[C@@H]2[C@H](c3ccccc31)[C@@H](CO)N2CC1CCOCC1	2	6	10	90*	.
C[C@@H]1CN([C@@H](C)CO)S(=O)(=O)c2ccc(/C=C/c3ccccc3)cc2O[C@@H]1CN(C)C(=O)NC1CCCCC1	2	28*	4	-13	.
Cc1noc(C)c1NC(=O)N(C)C[C@H]1OCCCC[C@H](C)Oc2ccc(NS(=O)(=O)c3ccc(F)cc3)cc2C(=O)N([C@H](C)CO)C[C@@H]1C	-5	4	-5	134*	.
COc1ccccc1NC(=O)N1CC(=O)N2[C@H](CO)[C@@H](c3ccc(-c4ccc(F)cc4)cc3)[C@@H]2C1	1	4	-17	25	.
C[C@H]1CN([C@@H](C)CO)C(=O)CCCn2nncc2CO[C@@H]1CN(C)C(=O)Nc1cccc(F)c1	.	.	-13	.	.
CO[C@H]1CN(C)C(=O)c2cc(NS(=O)(=O)c3ccc(Oc4ccccc4)cc3)ccc2OC[C@H](C)NC[C@H]1C	-4	28*	9	3	.
COc1ccc(C(=O)/C=C2/c3ccccc3CC(C)(C)N2C)cc1OC	2	2	41*	-41	5
CC1N(C)c2cc(NC(=O)c3ccco3)ccc2C1(C)C (stereo not drawn)	6	-1	-8	180*	7
C=CCN1C(=O)[C@]2(O[C@H](CCn3cc(CCO)nn3)[C@@H]([Si](C)(C)c3ccc(OC)cc3)[C@@H]2C)c2cc(N3C(=O)c4cccc5cccc3c45)ccc21	-4	0	.	1	.
COc1cccc(-c2ccc(SCC(=O)NC3CCCCC3)nn2)c1	8	-1	0	3	16
O=C(O)c1ccc(-n2nnnc2SCc2ccccc2Br)cc1	-1	-1	48*	-3	1
C[C@@H](NC(=O)[C@@H]1CCCN1C(=O)OC(C)(C)C)c1ccccc1	8	-5	-11	-5	.
CCCNC(=O)[C@H]1[C@H](CO)[C@H]2Cn3c(cccc3=O)[C@@H]1N2CCC(F)(F)F	-2	5	13	0	.
Fc1cccc(-c2nnn3c2nc(Cl)c2ccccc23)c1	-3	-3	45*	-1	-1
CC(=O)C1=C(C)NC(SCC(N)=O)=C(C#N)C1c1sccc1C (stereo not drawn)	-5	-5	7	-2	5
O=C(C[C@H]1C=C[C@@H](NC(=O)C2CCOCC2)[C@H](CO)O1)Nc1ccc(-c2ccccc2)cc1	7	3	1	3	.
O=C(NN1C(=O)/C(=C/C=C/c2ccccc2)SC1=S)c1ccncc1	?	22*	2	43	6
CCC(=O)Nc1ccc2c(c1)C(=O)N(C)[C@@H]1CC[C@@H](CC(=O)NCC3CC3)O[C@H]1CO2	-1	0	10	2	.
SMILES	ERp5 block	SIRT5 inh	INS-1E GSIS act	S100A4 MyoIIA	PDI inh
CC(=O)n1cc([C@H]2C=C(C(=O)N3CCCCCCC3)O[C@@H](OCCCCO)C2)c2ccccc21	0	0	.	-5	.
COc1cc(OC)c(C(=O)Nc2ccc3ccccc3c2)cc1OC	.	.	.	.	1
O=C(COc1nncc2ccccc12)Nc1c(F)c(F)c(F)c(F)c1F	0	2	-3	2	2
C=C1C(=O)[C@]23C[C@H]1CCC2[C@@]1(C)C(C[C@@H]3O)[C@](C)(C(=O)OC)CC[C@@H]1O (stereo partly drawn)	5	-7	87*	0	.
O=C(COc1cccc2ccccc12)N1CCN(c2ccccc2)CC1	.	.	.	.	1
CCCCc1c(-c2ccccc2OC)ncn1CCc1ccc(OC)cc1	-4	9	1	-13	.
CCOc1ccc(CCNS(=O)(=O)c2c(C)nc3scc(C)n3c2=O)cc1OCC	2	0	52*	3	3
CCCNC(=O)C1(C)CCN(C(=O)c2cccc(C(F)(F)F)c2)C1 (stereo not drawn)	-3	.	45*	-3	0
Cn1cnc(CCNC(=O)C[C@@H]2CC[C@H]3[C@@H](COC[C@H](O)CN3C(=O)C3CC3)O2)c1	4	-3	5	6	.
Cc1cc(NCCCn2ccnc2)n2nc(-c3ccc(Cl)cc3)cc2n1	-1	-2	14	6	27
CC(C)OC(=O)c1nn2c(C(F)(F)F)cc(-c3ccc(Br)o3)nc2c1Br	.	.	157*	.	-7
C[C@@H]1CN([C@H](C)CO)C(=O)c2cc(NC(=O)CCCCCC(=O)Nc3ccccc3N)ccc2O[C@@H]1CN(C)Cc1ccc(Cl)c(Cl)c1	4	24*	-23	9	.
C#CC1(NC(=O)NC(C)(C)C)CCCCC1	4	-7	11	2	2
COc1cc2c3nnc(-c4ccccc4)c-3cn(Cc3ccccc3F)c2cc1OC	.	.	98*	.	.
CNC[C@@H]1Oc2c(NC(=O)NC(C)C)cccc2C(=O)N([C@H](C)CO)C[C@@H]1C	-1	-5	-2	3	.
CCOC(=O)CN(Cc1sccc1C)C(=O)Nc1ccc(OC)cc1OC	.	.	42*	.	-2
CCOC(=O)c1ccc(NC(=S)NCCCn2ccnc2)cc1	2	-4	16	-1	-5
CCOC(=O)Cn1c(=NC(=O)c2cccs2)sc2cc(C(=O)OC)ccc21	.	.	90*	.	-7
C[C@H]1CN([C@@H](C)CO)C(=O)Cc2cc(NC(=O)Cn3cnnn3)ccc2O[C@@H]1CN(C)C(=O)Nc1cccc2ccccc12	.	.	9	.	.
CN(C)C(=O)c1cccc(-c2ccc3c(c2)[C@H]2[C@H](CCN2C(=O)Cc2ccccc2)[C@@H](CO)N3)c1	2	1	-14	0	.
